Compound activity (PubChem)
Only a selection was taken, and hits are over-represented in it overall.
Lung fibro prol: blocks proliferation of human lung fibroblasts | viability, % at 10 µM | 85,000 tested, 1.1% active | LL 47 human lung fibroblast viability, ATP luminescence; active compounds read low;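 active means viability at or below 50% in the single dose screen; inactive means viability above 50%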;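 further: compound exposure lasted 72 h before the ATP readout; 100% = median luminescence of untreated cell-only wells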
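Test system: LL 47 human lung fibroblasts; Quantity: 1,150 cells/well; Buffer or medium: IMEM plus 15% FBS; Dosing: tenfold compound dosing solution, DMSO at 0.1%; Timing: overnight cell rest, 72 h compound treatment at 37 °C; Detection: ATP-based CellTiter-Glo luminescent readout; Read-out basis: viability percentage against median untreated-cell control; Controls: cell-only wells, no compound.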
HCT116 bCat-KO: beta-catenin-lacking colon tumor cell growth suppression; HCT116 beta-catenin knockout viability, CellTiter-Glo, 60 h; active compounds read low; viability, % at 10 µM; 140,000 tested, 1.5% active; AID 818;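 active means viability at or under a set limit, the compound median less 4 SD, cut at about 6% in these data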;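 further: 0% = Hyamine 1622 control at 20 µM and 100% = untreated cell control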
H69AR inhibit: blocks growth of human H69AR lung tumor cells. H69AR lung tumor viability, ATP luminescence, 72 h; active compounds read low. 85,000 tested, 6% active. viability, % at 10 µM. AID 598;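 active means viability at or below 40%; inactive means viability above 40%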;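 further: multidrug resistant small cell line overexpressing MRP-1 efflux transporter; 100% = mean luminescence of untreated control wells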
HCT116 PTEN-null: growth suppressors of cells with PTEN tumor suppressor deletion; viability, % at 10 µM; 140,000 tested, 1.2% active; AID 827; HCT116 PTEN-null viability, CellTiter-Glo, 60 h; active compounds read low;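 active means viability at or below a set limit, 4 SD under the median of all tested compounds, cut at about 3.7% in these data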;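 further: PTEN knockout HCT116 line with beta catenin targeted HCT116 as companion control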
Phagocytosis inh: blocks phagocytosis by macrophages | inhibition, % at 5 µM | 110,000 tested, 0.07% active | J774A.1 macrophage IgG-bead phagocytosis, imaging;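 active means inhibition above the mean of the plate negative controls plus 5 SD, cut at about 13% in these data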;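 further: phagocytic index as fraction of beads internalized from green versus red external bead signal; plate controls were DMSO negative control for no effect and cytochalasin-D positive control for full effect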
HUVEC inhibit: human endothelial cell proliferation inhibition; HUVEC proliferation, CellTiter-Glo luminescence, 72 h; active compounds read low; 86,000 tested, 1.1% active; viability, % at 10 µM (by protocol);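 active means viability at or below 30%; inactive means viability above 30%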;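 further: 100% = median luminescence of DMSO-only cell control wells on each plate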
The depositor's hits bear a star; [ ] = remark or other dose.

COc1ccc(/C=N/n2c(SC)nnc2-c2ccccc2)cc1C was read as Lung fibro prol 88, HCT116 bCat-KO 80, H69AR inhibit 26*, HCT116 PTEN-null 68, Phagocytosis inh 1 and HUVEC inhibit 87.
`Cc1cc(C)c(Cn2c(=O)n(CCCC(=O)NCc3ccco3)c(=O)c3ccccc32)c(C)c1` gave Lung fibro prol 100, H69AR inhibit 106 and HUVEC inhibit 94.
For COc1ccc(Cn2nnnc2CN(Cc2cc3ccc(C)cc3[nH]c2=O)C2CCCC2)cc1 the results were Lung fibro prol 92, HCT116 bCat-KO 84, H69AR inhibit 63, HCT116 PTEN-null 82, Phagocytosis inh -1 and HUVEC inhibit 100.
For Cc1ccc(NC(=O)Cn2c(=O)oc3cc(S(=O)(=O)N4CCC(C)CC4)ccc32)cc1C the results were Lung fibro prol 89, HCT116 bCat-KO 81, H69AR inhibit 17*, HCT116 PTEN-null 99, Phagocytosis inh 0 and HUVEC inhibit 77.
`Cc1ccccc1NC(=O)C1CCN(c2cc(-c3ccccc3)nc3ncnn23)CC1` gave Lung fibro prol 90, HCT116 bCat-KO 62, H69AR inhibit 37*, HCT116 PTEN-null 41 and HUVEC inhibit 104.
Cc1ccc(-c2cc(-c3ccc(Cl)cc3)c(C#N)c(N)n2)o1 was read as Lung fibro prol 71, HCT116 bCat-KO 44, H69AR inhibit 7.1*, HCT116 PTEN-null 55, Phagocytosis inh 4 and HUVEC inhibit 58.
Screening COc1cc(C2NCC(c3ccc(Cl)cc3Cl)c3c2[nH]c2ccccc32)cc(OC)c1OC (centres undefined) returned HCT116 bCat-KO 58, HCT116 PTEN-null 61 and Phagocytosis inh 0.
Screening Cc1ccc(-n2sc3ccccc3c2=O)cc1S(=O)(=O)N1CCCCC1 returned Lung fibro prol 49*, HCT116 bCat-KO 56, H69AR inhibit 1.5*, HCT116 PTEN-null 34, Phagocytosis inh -5 and HUVEC inhibit 74.
COc1ccc(C(=O)O/N=C(\N)Cc2ccc(Cl)c(Cl)c2)cc1OC was read as HCT116 bCat-KO 87 and HCT116 PTEN-null 78.
COc1ccc(Cl)cc1NS(=O)(=O)c1ccc(OC)c(OC)c1 was read as Lung fibro prol 104, HCT116 bCat-KO 90, H69AR inhibit 95, HCT116 PTEN-null 88 and HUVEC inhibit 91.
COc1ccc(CCC(=O)Nc2ccc(-c3noc(-c4ccc(OC)c(OC)c4)n3)cc2)cc1 was read as Lung fibro prol 98, HCT116 bCat-KO 100, H69AR inhibit 78, HCT116 PTEN-null 109, Phagocytosis inh 1 and HUVEC inhibit 94.
Screening Cc1ccccc1-c1cc(-c2ccccc2O)n[nH]1 returned Lung fibro prol 77, HCT116 bCat-KO 22, H69AR inhibit 33*, HCT116 PTEN-null 34, Phagocytosis inh 0 and HUVEC inhibit 42.
For Cc1cc(C(=O)CSc2n[nH]c(N)n2)c(C)n1-c1ccc(F)cc1 the results were Lung fibro prol 94, HCT116 bCat-KO 44, H69AR inhibit 40*, HCT116 PTEN-null 60 and HUVEC inhibit 94.
Screening Cc1[nH]nc2c1C(c1ccc(F)cc1)C(C#N)=C(N)O2 (centres undefined) returned Lung fibro prol 99, HCT116 bCat-KO 97, H69AR inhibit 105, HCT116 PTEN-null 105, Phagocytosis inh -1 and HUVEC inhibit 91.
For O=C1CSC(c2ccccn2)N1Cc1cn2ccccc2n1 (centres undefined) the results were Lung fibro prol 14*, HCT116 bCat-KO 79, H69AR inhibit 94, HCT116 PTEN-null 79, Phagocytosis inh -1 and HUVEC inhibit 100.
`COc1ccc(-c2nc(-c3ccc(Br)o3)no2)cc1OC` gave HCT116 bCat-KO 91, HCT116 PTEN-null 92 and Phagocytosis inh 0.
Cc1ccccc1NC(=O)c1c(O)c2cccc3c2n(c1=O)CCC3 was read as Lung fibro prol 92, H69AR inhibit 31*, Phagocytosis inh 0 and HUVEC inhibit 98.
Screening CCOC(=O)c1c(C)oc2ccc(O)c(CN(C)C)c12 returned Lung fibro prol 101, HCT116 bCat-KO 95, HCT116 PTEN-null 84, Phagocytosis inh -4 and HUVEC inhibit 95.
For S=C(NC1CCCCC1)N(CCc1ccccc1)CCc1ccccc1 the results were HCT116 bCat-KO 75, HCT116 PTEN-null 67 and Phagocytosis inh 71*[artifact].
For Cc1ccc(C)c(C(=O)COc2ccccc2[N+](=O)[O-])c1 the results were HCT116 bCat-KO 1.9*, HCT116 PTEN-null 1.6* and Phagocytosis inh -5.
O=C(CSc1cn(Cc2ccccc2)c2ccccc12)NCc1ccc(F)cc1 was read as HCT116 bCat-KO 89 and HCT116 PTEN-null 98.
Cc1csc(Sc2nc3c(c(=O)[nH]c(=O)n3C)n2CCCc2ccccc2)n1 was read as HCT116 bCat-KO 98, HCT116 PTEN-null 98 and Phagocytosis inh -3.
For N#CC1=C(N)Oc2cc(N)ccc2C1C1CC=CCC1 (centres undefined) the results were Lung fibro prol 96, HCT116 bCat-KO 22, H69AR inhibit 29*, HCT116 PTEN-null 22, Phagocytosis inh 1 and HUVEC inhibit 61.
Screening Cc1cccc(S(=O)(=O)c2c(N)n(-c3ccccc3)c3nc4ccccc4nc23)c1 returned HCT116 bCat-KO 54, HCT116 PTEN-null 59 and Phagocytosis inh -2.
Screening Cc1cc(NC(=O)c2ccc(S(=O)(=O)N3CCCC3)cc2)nc2c1c(=O)oc1ccccc12 returned Lung fibro prol 72, HCT116 bCat-KO 40, H69AR inhibit 18*, HCT116 PTEN-null 62 and HUVEC inhibit 69.
Screening COc1cccc(C(c2sc3nc(C)nn3c2O)N2CCc3ccccc3C2)c1 (centres undefined) returned Lung fibro prol 98, HCT116 bCat-KO 97, H69AR inhibit 85, HCT116 PTEN-null 95, Phagocytosis inh -2 and HUVEC inhibit 98.
Cc1noc(C)c1C(=O)OCC(=O)NC1CC1 was read as HCT116 bCat-KO 83, HCT116 PTEN-null 89 and Phagocytosis inh 1.
`CN(CCO)c1cc(Sc2nc3ccccc3s2)c2nonc2c1[N+](=O)[O-]` gave Lung fibro prol 30*, HCT116 bCat-KO 110, H69AR inhibit 4.3*, HCT116 PTEN-null 102 and HUVEC inhibit 75.
Screening Cc1cc(=O)[nH]c(SCC(=O)Nc2ccccc2C#N)c1C#N returned HCT116 bCat-KO 94, HCT116 PTEN-null 109 and Phagocytosis inh 0.
O=S(=O)(c1ccc(S(=O)(=O)N2CCCC3(CCCCC3)C2)cc1)N1CCCCC1 was read as Lung fibro prol 84, HCT116 bCat-KO 56, H69AR inhibit 35*, HCT116 PTEN-null 41, Phagocytosis inh 3 and HUVEC inhibit 79.
`CC(=O)OCCOc1nc(N(C)C)nc(N(C)C)n1` gave Lung fibro prol 98, HCT116 bCat-KO 94, H69AR inhibit 100, HCT116 PTEN-null 108, Phagocytosis inh -1 and HUVEC inhibit 102.
